# Bioassay records (PubChem BioAssay)
# Compounds with a hit are over-represented: about 1.5% of the library has one in this group of screens.
# PKA-R1A activ = activators of PKA-R1A holoenzyme, primary screen, biochemical, fluorescence polarization, Cy5-IP20, bovine R1A, mouse PKAc; activation, % at 11.4 µM; AID 504707, 2011; PKA-R1A dissociation; scaled: DMSO 0%, 113 µM cGMP 100%; 340,000 tested, 0.083% active;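 active = percent activation above the mean of all tested compounds plus 3 SD, cut at about 19% in these data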;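 also: higher means more PKAc released from R1A so a rise in polarization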
# CRFR2-BP antag = antagonists of CRF-BP/CRF-R2 complex, primary screen, cell-based, HEK293, calcium dye fluorescence, uHTS; CRF-induced calcium fluorescence; inhibition, % at 11.8 µM; 350,000 tested, 0.59% active;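 active = inhibition of the ligand-induced calcium signal above about 50% at the single tested concentration, limit read from the data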
# S100A4 MyoIIA = inhibitors of S100A4-myosin IIA peptide binding, primary screen, biochemical, fluorescence polarization, TAMRA-MyoIIA peptide | Protein S100-A4 (Homo sapiens), P26447 | inhibition, % at 10.7 µM | 360,000 tested, 0.14% active;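 active = mean inhibition of at least 70% across replicates, with every replicate also reaching that level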
# Target sequence (P26447 whole entry, looked up): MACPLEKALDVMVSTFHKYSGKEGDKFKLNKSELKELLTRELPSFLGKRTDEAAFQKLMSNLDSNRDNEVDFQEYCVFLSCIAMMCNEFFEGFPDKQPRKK
#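 System – human S100A4 monomer protein, biochemical binding assay · Buffer or medium – Calcium-containing HEPES buffer, pH 7.2 · Timing – 5 min between mix addition and reading · Also added – TAMRA-labelled myosin IIA heavy-chain peptide probe, 5 nM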
# SIRT5 block = SIRT5 desuccinylase inhibitors, primary screen, biochemical, fluorescence imaging, single point, set 5. NAD-dependent protein deacylase sirtuin-5, mitochondrial (Homo sapiens), Q9NXA8. Purified SirT5, succinyl-peptide AMC, trypsin-coupled fluorescence. inhibition, % at 15 µM. 330,000 tested, 1.1% active. AID 652115, 2013; in the data active = inhibition above about 15%
# Target sequence (Q9NXA8 whole entry, looked up): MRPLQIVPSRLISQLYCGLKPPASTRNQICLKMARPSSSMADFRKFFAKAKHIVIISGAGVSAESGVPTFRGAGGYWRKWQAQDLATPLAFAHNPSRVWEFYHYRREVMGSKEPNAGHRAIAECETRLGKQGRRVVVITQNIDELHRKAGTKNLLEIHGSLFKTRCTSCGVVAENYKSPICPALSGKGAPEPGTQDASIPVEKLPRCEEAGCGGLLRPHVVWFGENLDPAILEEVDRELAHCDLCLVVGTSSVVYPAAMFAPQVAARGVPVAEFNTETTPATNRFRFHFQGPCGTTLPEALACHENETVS
# PKA-R2B act = activators of PKA-R2B holoenzyme, primary screen, biochemical, fluorescence polarization, Cy5-IP20, human | PKA-R2B holoenzyme dissociation; R2B truncated from residue 108, S112A mutant; 0% DMSO only, 100% 113 µM cGMP | activation, % at 11.4 µM | cAMP-dependent protein kinase catalytic subunit beta (Homo sapiens) + cAMP-dependent … | 340,000 tested, 0.079% active;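 active = activation above a cutoff set at the mean over all compounds plus 3 SD, cut at about 18% in these data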;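 also: higher means more holoenzyme dissociation and a rise in polarization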
# Active calls of the source: *; . = not tested or not shown.
SMILES,PKA-R1A activ,CRFR2-BP antag,S100A4 MyoIIA,SIRT5 block,PKA-R2B act
CCCNC(=O)N1C[C@H](C)[C@H](OC)CN(C)C(=O)c2ccc(NS(C)(=O)=O)cc2OC[C@H]1C,.,.,18,7,.
CCn1c(CCNC(=O)c2ccc(Cl)cc2Cl)n[nH]c1=S,-3,25,.,.,2
Cc1nc2c(s1)sc1ccccc12,-3,51*,.,.,5
O=C(NCc1cccs1)c1ccc(CS(=O)Cc2cccc(Cl)c2)o1 (stereo not drawn),6,58*,-6,3,0
C[C@@H]1CN([C@H](C)CO)C(=O)c2cc(NC(=O)Nc3ccc4c(c3)OCO4)ccc2O[C@@H](C)CCCCO[C@H]1CN(C)S(=O)(=O)c1cccs1,.,.,-11,18*,.
O=C(COC(=O)c1cc(=O)[nH]c2ccccc12)NC1CCCC1,.,-18,-5,25*,.
O=C(NCC(c1ccco1)N1CCOCC1)c1ccc(F)cc1 (stereo not drawn),0,30,17,-5,-11
C[C@@H]1CCCCO[C@H](CN(C)C(=O)Nc2ccccc2)[C@@H](C)CN([C@@H](C)CO)C(=O)c2cc(N(C)C)ccc2O1,.,.,-10,0,.
C#CCOCCOCCOCCNc1nc(N2CCN(C(=O)CCCCCCCCCCNC(=O)Cn3cc(C[C@@H](C)O)nn3)CC2)nc(N2CCN(C(=O)CCCCCCCCCCNC(=O)[C@@H](CCC(=O)O)n3cc(CCCCCN)nn3)CC2)n1,-8,-6,-7,3,-20
C[C@H](CO)N1C[C@H](C)[C@@H](CN(C)S(=O)(=O)c2cn(C)cn2)Oc2ccc(NC(=O)Nc3ccc(C(F)(F)F)cc3)cc2CC1=O,.,.,-27,-4,.
O=C1c2ccc([N+](=O)[O-])cc2C(=O)N1c1ccc(Cl)cn1,3,-3,-6,0,-2
Cc1ccc(N=Nc2ccc(O)c(P(=O)(c3ccccc3)c3ccccc3)c2)cc1,-1,108*,-3,-3,3
COc1nc(N2CCOCC2)nc(-n2cccc2)n1,-14,-1,-1,23*,-9
C[C@H](CO)N1C[C@H](C)[C@@H](CN(C)Cc2ccc(Cl)c(Cl)c2)Oc2ccc(NS(=O)(=O)c3ccccc3)cc2CC1=O,.,.,9,28*,.
COc1ccccc1N1CCN(C(c2ccc(Cl)cc2)c2nnnn2C(C)(C)C)CC1 (stereo not drawn),-6,119*,.,.,0
C[C@@H]1CCCCO[C@@H](CN(C)C(=O)Nc2ccccc2)[C@@H](C)CN([C@H](C)CO)C(=O)c2cc(NC(=O)c3ccccc3)ccc2O1,.,.,5,-2,.
CO[C@@H]1CN(C)C(=O)c2ccc(NC(=O)Nc3ccccc3F)cc2OC[C@@H](C)N(C(C)=O)C[C@H]1C,.,.,-4,3,.
COc1ccccc1-c1ccc2n(c1=O)C[C@H]1[C@H](CO)[C@@H](C(=O)NC3CCC3)N(C(=O)NC(C)C)[C@@H]21,.,.,3,-15,.
Cc1ccc(S(=O)(=O)Nc2ccc3c(c2)C(=O)N([C@@H](C)CO)C[C@H](C)[C@H](CN(C)S(=O)(=O)c2ccc(F)cc2)OCCCC[C@@H](C)O3)cc1,.,.,-2,18*,.
CCC(C)c1ccc(S(=O)(=O)Nc2cccnc2)cc1 (stereo not drawn),-8,15,1,5,4
CC(=O)N1[C@@H]2c3ccc(-c4ccncc4)c(=O)n3C[C@H]1[C@H](CO)[C@H]2C(=O)NC1Cc2ccccc2C1,.,.,-2,-64,.
Clc1nccc(N2CCN(c3ccccc3Cl)CC2)n1,.,-10,-1,18*,.
CN(C)S(=O)(=O)c1ccc(N2CCCC2)c(C(=O)NC2(C)CCS(=O)(=O)C2)c1 (stereo not drawn),2,-4,-3,-3,0
CNC[C@H]1Oc2c(NC(=O)Nc3ccc4c(c3)OCO4)cccc2C(=O)N([C@H](C)CO)C[C@H]1C,.,.,6,-2,.
Cc1ccc(S(=O)(=O)Nc2ccc3c(c2)C(=O)N([C@H](C)CO)C[C@H](C)[C@@H](CN(C)C(=O)Nc2ccc(C(F)(F)F)cc2)OCCCC[C@H](C)O3)cc1,.,.,-3,16*,.
O=S(=O)(Nc1ccccc1N1CCOCC1)c1ccccc1C(F)(F)F,-6,0,-3,7,-6
COCCNC(=O)[C@H]1[C@H](CO)[C@H]2Cn3c(ccc(-c4ccccc4F)c3=O)[C@H]2N1C(=O)C1CC1,.,.,4,-7,.
